Assays:
[1] = test system: P388; test: Compound was tested for antitumor activity against P388 Murine leukemia in BDF1 female mice at a dose of 64 mg/kg per injection; type: functional, Mus musculus
Procedure, shortened: (§1)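 P388 ascites cells (10^6) implanted ip into BDF1 female mice. Aziridinomitosene given on day 1 only, six mice per dose; ten saline-treated mice on day 1 only as controls. Read-out is median survival time in days, %T/C = MST treated/MST control × 100, with 125 taken as significant. Mitomycin C run as a positive control at its optimal dose.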

[2] = test system: P388; test: Compound was tested for antitumor activity against P388 Murine leukemia in BDF1 female mice at a dose of 3.2 mg/kg per injection given as MST treated / MST control x 100; type: functional, Mus musculus; procedure, shortened: as §1
[3] = test system: Mus musculus; test: Average weight change of BDF1 female mice at a dose of 4 mg/kg per injection; type: functional
Procedure, shortened: (§2)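 BDF1 female mice implanted ip with 10^6 ascites leukemia cells, then given the aziridinomitosene on day 1 only, six mice per dose. Average weight change is the weight difference between the treated and control groups.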

[4] = Partition coefficient (logP); type: physicochemical; settings: octanol/water
[5] = test system: P388; test: Compound was tested for antitumor activity against P388 Murine leukemia in BDF1 female mice at a dose of 8 mg/kg per injection; type: functional, Mus musculus; procedure, shortened: as §1
[6] = test system: P388; test: Compound was tested for antitumor activity against P388 Murine leukemia in BDF1 female mice at a dose of 16 mg/kg per injection; type: functional, Mus musculus; procedure, shortened: as §1
[7] = test system: Mus musculus; test: Average weight change of BDF1 female mice at a dose of 64 mg/kg per injection; type: functional; procedure, shortened: as §2
[8] = test system: P388; test: Compound was tested for antitumor activity against P388 Murine leukemia in BDF1 female mice at a dose of 32 mg/kg per injection; type: functional, Mus musculus; procedure, shortened: as §1
[9] = test system: Mus musculus; test: Average weight change of BDF1 female mice at a dose of 32 mg/kg per injection; type: functional; procedure, shortened: as §2
[10] = test system: Mus musculus; test: Average weight change of BDF1 female mice at a dose of 8 mg/kg per injection; type: functional; procedure, shortened: as §2
[11] = test system: Mus musculus; test: Average weight change of BDF1 female mice at a dose of 16 mg/kg per injection; type: functional; procedure, shortened: as §2
[12] = test system: P388; test: Compound was tested for antitumor activity against P388 Murine leukemia in BDF1 female mice at a dose of 4 mg/kg per injection; type: functional, Mus musculus; procedure, shortened: as §1
[13] = test system: P388; test: Minimum effective dose determined against P-388 Murine leukemia in BDF1 female mice.; type: functional; settings: Mus musculus, read-out: MED
[14] = test system: P388; test: Compound was tested for antitumor activity against P388 Murine leukemia in BDF1 female mice at a dose of 6.4 mg/kg per injection; type: functional, Mus musculus; procedure, shortened: as §1
[15] = test system: Mus musculus; test: Average weight change of BDF1 female mice at a dose of 0.8 mg/kg per injection; type: functional; procedure, shortened: as §2
[16] = test system: P388; test: Compound was tested for antitumor activity against P388 Murine leukemia in BDF1 female mice at a dose of 1.6 mg/kg per injection (MST treated / MST control x 100); type: functional, Mus musculus; procedure, shortened: as §1
[17] = test system: P388; test: Compound was tested for antitumor activity against P388 Murine leukemia in BDF1 female mice at a dose of 0.8 mg/kg per injection; type: functional, Mus musculus; procedure, shortened: as §1
[18] = test system: Mus musculus; test: Average weight change of BDF1 female mice at a dose of 3.2 mg/kg per injection; type: functional; procedure, shortened: as §2
[19] = test system: Mus musculus; test: Average weight change of BDF1 female mice at a dose of 1.6 mg/kg per injection; type: functional; procedure, shortened: as §2
[20] = test system: Mus musculus; test: Average weight change of BDF1 female mice at a dose of 6.4 mg/kg per injection; type: functional; procedure, shortened: as §2
[21] = test system: P388; test: Compound was tested for antitumor activity against P388 Murine leukemia in BDF1 female mice at a dose of 3.2 mg/kg per injection; type: functional, Mus musculus; procedure, shortened: as §1
[22] = test system: Mus musculus; test: Average weight change of BDF1 female mice at a dose of 12.8 mg/kg per injection; type: functional; procedure, shortened: as §2
[23] = test system: P388; test: Compound was tested for antitumor activity against P388 Murine leukemia in BDF1 female mice at a dose of 12.8 mg/kg per injection; type: functional, Mus musculus; parameters: unit not given here; procedure, shortened: as §1
[24] = test system: Mus musculus; test: Average weight change of BDF1 female mice at a dose of 25.6 mg/kg per injection; type: functional; procedure, shortened: as §2
[25] = test system: Mus musculus; test: Average weight change of BDF1 female mice at a dose of 51.2 mg/kg per injection; type: functional; procedure, shortened: as §2
[26] = test system: P388; test: Compound was tested for antitumor activity against P388 Murine leukemia in BDF1 female mice at a dose of 0.2 mg/kg per injection; type: functional, Mus musculus; procedure, shortened: as §1
[27] = test system: P388; test: Compound was tested for antitumor activity against P388 Murine leukemia in BDF1 female mice at a dose of 3.2 mg/kg per injection (MST treated / MST control x 100); type: functional, Mus musculus; procedure, shortened: as §1
[28] = test system: P388; test: Compound was tested for antitumor activity against P388 Murine leukemia in BDF1 female mice at a dose of 0.4 mg/kg per injection; type: functional, Mus musculus; procedure, shortened: as §1
[29] = test system: P388; test: Compound was tested for antitumor activity against P388 Murine leukemia in BDF1 female mice at a dose of 1.6 mg/kg per injection; type: functional, Mus musculus; procedure, shortened: as §1
[30] = test system: P388; test: Compound was tested for antitumor activity against P388 Murine leukemia in BDF1 female mice at a dose of 25.6 mg/kg per injection; type: functional, Mus musculus; procedure, shortened: as §1
[31] = test system: P388; test: Compound was tested for antitumor activity against P388 Murine leukemia in BDF1 female mice at a dose of 51.2 mg/kg per injection (MST treated / MST control x 100); type: functional, Mus musculus; procedure, shortened: as §1
[32] = test system: Mus musculus; test: Average weight change of BDF1 female mice at a dose of 6 mg/kg per injection; type: functional; procedure, shortened: as §2
[33] = test system: L1210; test: Compound was tested for antitumor activity against L-1210 Murine leukemia in BDF1 female mice at a dose of 6 mg/kg per injection; type: functional, Mus musculus
Procedure, shortened: (§3)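 L-1210 run per NCI protocol. 10^6 ascites cells implanted ip into BDF1 female mice. Aziridinomitosene given on day 1 only, six mice per dose, with a control group of 36 mice. Median survival time in days is recorded, and %T/C = MST treated/MST control × 100, with 125 taken as significant.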

[34] = test system: L1210; test: Compound was tested for antitumor activity against L-1210 Murine leukemia in BDF1 female mice at a dose of 48 mg/kg per injection; type: functional, Mus musculus; procedure, shortened: as §3
[35] = test system: Mus musculus; test: Average weight change of BDF1 female mice at a dose of 24 mg/kg per injection; type: functional; procedure, shortened: as §2
[36] = test system: L1210; test: Compound was tested for antitumor activity against L-1210 Murine leukemia in BDF1 female mice at a dose of 12 mg/kg per injection; type: functional, Mus musculus; procedure, shortened: as §3
[37] = test system: Mus musculus; test: Average weight change of BDF1 female mice at a dose of 48 mg/kg per injection; type: functional; procedure, shortened: as §2
[38] = test system: P388; test: Compound was tested for antitumor activity against P388 Murine leukemia in BDF1 female mice at a dose of 25.6 mg/kg per injection (MST treated / MST control x 100); type: functional, Mus musculus; procedure, shortened: as §1
[39] = test system: L1210; test: Compound was tested for antitumor activity against L-1210 Murine leukemia in BDF1 female mice at a dose of 24 mg/kg per injection; type: functional, Mus musculus; procedure, shortened: as §3
[40] = test system: Mus musculus; test: Average weight change of BDF1 female mice at a dose of 12 mg/kg per injection; type: functional; procedure, shortened: as §2

Compound: CC1=C(NCc2ccco2)C(=O)c2c(COC(N)=O)c3n(c2C1=O)CC1NC31 (stereo not given)
- MST [1]: 183 days
- T/C [2]: 228%
- Weight change [3]: -0.7 g
- logP [4]: 1.33
- MST [5]: 144 days
- MST [6]: 156 days
- Weight change [7]: -1.8 g
- MST [8]: 189 days
- Weight change [9]: -1.2 g
- Weight change [10]: 0.1 g
- Weight change [11]: -1.7 g
- MST [12]: 122 days
- minimal effective dose [13]: 8 mg/kg

Compound: COC1=C(C)C(=O)c2c(c(COC(N)=O)c3n2CC2C3N2C)C1=O (stereo not given)
- MST [14]: 213 days
- logP [4]: 1.28
- Weight change [15]: 0.8 g
- T/C [16]: 156%
- MST [17]: 150 days
- Weight change [18]: 0.5 g
- Weight change [19]: -0.2 g
- Weight change [20]: -0.3 g
- MST [21]: 188 days
- Weight change [22]: -1.7 g
- minimal effective dose [13]: 0.8 mg/kg
- MST [23]: 213

Compound: CC1=C(N2CC2C)C(=O)c2c(COC(N)=O)c3n(c2C1=O)CC1C3N1C (stereo not given)
- MST [14]: 194 %T/C
- Weight change [24]: -1 g
- logP [4]: 1.23
- MST [17]: 125 days
- Weight change [18]: 0 g
- Weight change [19]: 0 g
- Weight change [25]: -1.3 g
- Weight change [20]: -0.4 g
- T/C [26]: 125%
- T/C [27]: 163%
- Weight change [22]: -0.5 g
- MST [28]: 138 days
- MST [29]: 156 days
- minimal effective dose [13]: 0.2 mg/kg
- MST [23]: 238

Compound: COC1=C(C)C(=O)c2c(c(COC(N)=O)c3n2CC2NC32)C1=O (stereo not given)
- MST [14]: 122 %T/C
- Weight change [24]: -0.4 g
- logP [4]: 0.87
- Weight change [18]: -0.4 g
- Weight change [20]: 0 g
- MST [30]: 167 % T/C
- T/C [27]: 122%
- Weight change [22]: -0.8 g
- minimal effective dose [13]: 12.8 mg/kg
- MST [23]: 139

Compound: CC1=C(N2CC2)C(=O)c2c(COC(N)=O)c3n(c2C1=O)CC1NC31 (stereo not given)
- T/C [31]: 206%
- Weight change [24]: -0.4 g
- logP [4]: 0.3
- Weight change [32]: -0.4 g
- Weight change [15]: 0.9 g
- MST [17]: 111 days
- Weight change [18]: 1 g
- Weight change [19]: 1 g
- % T/C [33]: 118%
- MST [34]: 131 days
- T/C [27]: 144%
- Weight change [35]: -2.6 g
- % T/C [36]: 122%
- Weight change [37]: -4.2 g
- Weight change [22]: 0.9 g
- T/C [38]: 189%
- MST [39]: 120 days
- Weight change [40]: -1.3 g
- minimal effective dose [13]: 1.6 mg/kg
- MST [23]: 172

From ChEMBL document CHEMBL1123541, “Preparation and antitumor activity of 7-substituted 1,2-aziridinomitosenes” (J Med Chem, 1986)
